The source made the active and inactive calls. The calls are words filed in the database; no cut-off is given here.
How the values were obtained:
[1] = target: Mitogen-activated protein kinase 14 (Homo sapiens) (UniProt Q16539); assay: Inhibition of p38-alpha (unknown origin) at 50 uM
Procedure, shortened: (§1)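 Kinase-Glo Plus luminescent assay. Enzyme, substrate, ATP and compound were mixed in 25 mM HEPES pH 7.4 with 10 mM MgCl₂ and incubated 1 h at 30 °C. The reaction was stopped with an equal volume of Kinase-Glo Plus reagent. Luminescence reflects remaining ATP, inversely related to kinase activity, and is reported as percent inhibition at a single concentration.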

[2] = target: Mitogen-activated protein kinase 14 (Homo sapiens) (UniProt Q16539); assay: Inhibition of p38-alpha (unknown origin) at 100 uM; procedure, shortened: as §1
[3] = target: RAF proto-oncogene serine/threonine-protein kinase (Homo sapiens) (UniProt P04049); assay: Inhibition of Raf1 (unknown origin) at 50 uM; procedure, shortened: as §1
[4] = Cytotoxicity against human HL7702 cells assessed as inhibition rate at 100 uM measured after 48 hrs by MTT assay; type: cell-based, L02; details: read-out: INH
Procedure, shortened: (§2)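 Normal liver cells were grown in DMEM with 10% FBS plus penicillin/streptomycin at 37 °C, 5% CO₂. They were seeded at 5 × 10⁵ cells/mL and incubated 24 h. Compounds from DMSO stock were added at final 50 or 100 µM (DMSO <1%), in triplicate, for 48 h. MTT was added for 4 h, formazan dissolved in DMSO, A495 read, and inhibition rate calculated.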

[5] = Cytotoxicity against human QSG7701 cells assessed as inhibition rate at 100 uM measured after 48 hrs by MTT assay; type: cell-based; details: read-out: INH; procedure, shortened: as §2
[6] = Cytotoxicity against human HL7702 cells assessed as inhibition rate at 50 uM measured after 48 hrs by MTT assay; type: cell-based, L02; details: read-out: INH; procedure, shortened: as §2
[7] = Cytotoxicity against human QSG7701 cells assessed as inhibition rate at 50 uM measured after 48 hrs by MTT assay; type: cell-based; details: read-out: INH; procedure, shortened: as §2
HCT-116 = assay: Antiproliferative activity against human HCT116 cells assessed as growth inhibition measured after 48 hrs by MTT assay; type: functional, cell-based; details: HCT-116, 48 h
Procedure, shortened: (§3)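 Compounds dissolved in DMSO and diluted in medium to final 0.5–50 µM (final DMSO <1%). Cells were grown in DMEM with 10% FBS, penicillin and streptomycin at 37 °C, 5% CO₂. They were seeded at 5 × 10⁵ cells/mL, incubated 24 h, then treated in triplicate per concentration for 48 h. MTT was added for 4 h, formazan dissolved in DMSO, absorbance read at 495 nm, and IC50 derived.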

A549 = assay: Antiproliferative activity against human A549 cells assessed as growth inhibition measured after 48 hrs by MTT assay; type: functional, cell-based; details: A549, 48 h; procedure, shortened: as §3
HepG2 = assay: Antiproliferative activity against human HepG2 cells assessed as growth inhibition measured after 48 hrs by MTT assay; type: functional, cell-based; details: HepG2, 48 h; procedure, shortened: as §3
[8] = target: Mitogen-activated protein kinase 3 (Homo sapiens) (UniProt P27361); assay: Inhibition of ERK1 (unknown origin) at 50 uM
Procedure, shortened: (§4)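 Luminescent Kinase-Glo Plus assay. Enzyme, substrate, ATP and compound were mixed in pH 7.4 buffer containing 25 mM HEPES and 10 mM MgCl2, then incubated at 30 °C for 1 h. An equal volume of Kinase-Glo Plus reagent stopped the reaction before luminescence was read. Signal tracks remaining ATP and runs inversely to kinase activity; results are given as percent inhibition.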

[9] = target: Mitogen-activated protein kinase 8 (Homo sapiens) (UniProt P45983); assay: Inhibition of JNK1 (unknown origin) at 50 uM; procedure, shortened: as §4
Mitogen-activated protein kinase 8 (Homo sapiens), sequence (P45983 whole entry): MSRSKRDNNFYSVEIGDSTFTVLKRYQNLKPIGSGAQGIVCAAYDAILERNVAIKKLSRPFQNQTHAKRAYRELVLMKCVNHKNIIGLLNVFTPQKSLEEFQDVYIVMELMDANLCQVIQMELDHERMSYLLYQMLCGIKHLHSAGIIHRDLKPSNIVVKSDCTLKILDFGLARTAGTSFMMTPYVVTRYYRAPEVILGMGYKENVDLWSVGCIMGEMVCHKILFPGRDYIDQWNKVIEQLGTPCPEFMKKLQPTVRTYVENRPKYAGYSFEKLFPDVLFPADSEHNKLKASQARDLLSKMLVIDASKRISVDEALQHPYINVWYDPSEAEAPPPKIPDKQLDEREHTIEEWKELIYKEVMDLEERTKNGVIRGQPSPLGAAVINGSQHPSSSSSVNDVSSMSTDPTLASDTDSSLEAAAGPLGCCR

Mitogen-activated protein kinase 14 (Homo sapiens), sequence (Q16539 whole entry): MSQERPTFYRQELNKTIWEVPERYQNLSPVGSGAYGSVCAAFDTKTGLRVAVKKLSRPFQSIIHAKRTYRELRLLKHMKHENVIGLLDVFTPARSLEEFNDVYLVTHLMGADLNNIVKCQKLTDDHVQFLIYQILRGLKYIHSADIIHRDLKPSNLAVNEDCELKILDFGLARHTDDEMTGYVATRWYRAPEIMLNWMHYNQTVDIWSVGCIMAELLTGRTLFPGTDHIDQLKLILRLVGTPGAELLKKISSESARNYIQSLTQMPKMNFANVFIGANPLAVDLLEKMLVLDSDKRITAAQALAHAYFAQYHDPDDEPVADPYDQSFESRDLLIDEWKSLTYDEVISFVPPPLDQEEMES
RAF proto-oncogene serine/threonine-protein kinase (Homo sapiens), sequence (P04049 whole entry): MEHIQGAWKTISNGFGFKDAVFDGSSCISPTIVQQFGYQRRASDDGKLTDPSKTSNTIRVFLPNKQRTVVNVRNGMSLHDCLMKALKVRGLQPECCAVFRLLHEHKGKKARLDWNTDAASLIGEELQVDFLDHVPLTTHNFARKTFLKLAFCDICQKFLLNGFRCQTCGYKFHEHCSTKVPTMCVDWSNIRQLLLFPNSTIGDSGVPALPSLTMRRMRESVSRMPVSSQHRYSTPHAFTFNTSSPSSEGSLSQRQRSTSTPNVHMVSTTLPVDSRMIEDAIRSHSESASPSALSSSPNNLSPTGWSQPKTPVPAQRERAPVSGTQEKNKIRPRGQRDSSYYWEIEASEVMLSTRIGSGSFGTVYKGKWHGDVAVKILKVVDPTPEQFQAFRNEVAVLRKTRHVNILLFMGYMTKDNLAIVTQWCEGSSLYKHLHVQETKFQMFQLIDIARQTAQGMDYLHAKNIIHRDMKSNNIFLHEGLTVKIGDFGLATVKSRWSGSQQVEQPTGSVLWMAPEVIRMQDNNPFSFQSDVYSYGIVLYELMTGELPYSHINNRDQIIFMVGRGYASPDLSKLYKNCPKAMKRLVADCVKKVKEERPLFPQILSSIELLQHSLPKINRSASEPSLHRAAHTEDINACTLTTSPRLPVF
Mitogen-activated protein kinase 3 (Homo sapiens), sequence (P27361 whole entry): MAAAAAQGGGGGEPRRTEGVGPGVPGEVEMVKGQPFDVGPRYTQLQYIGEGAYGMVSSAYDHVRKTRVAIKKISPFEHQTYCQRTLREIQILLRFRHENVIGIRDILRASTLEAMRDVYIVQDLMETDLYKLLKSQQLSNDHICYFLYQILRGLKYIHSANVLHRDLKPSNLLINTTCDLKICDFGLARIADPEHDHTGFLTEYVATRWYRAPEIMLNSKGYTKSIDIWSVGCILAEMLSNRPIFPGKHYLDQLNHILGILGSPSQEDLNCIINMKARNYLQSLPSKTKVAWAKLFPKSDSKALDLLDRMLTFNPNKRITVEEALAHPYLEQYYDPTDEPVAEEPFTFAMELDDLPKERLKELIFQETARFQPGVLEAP

Row | Structure (SMILES) | IC50 (HCT-116) | IC50 (A549) | IC50 (HepG2) | cytotoxicity at 48 h, 100 µM [4] | cytotoxicity at 48 h, 100 µM [5] | cytotoxicity at 48 h, 50 µM [6] | cytotoxicity at 48 h, 50 µM [7] | also measured
1 | Oc1ccc(-c2nc(-c3ccc(F)cc3)c(-c3ccncc3)[nH]2)cc1 | – | – | – | – | – | – | – | inhibition [1]: 106%
2 | CCc1ccc2oc(-c3ccc(N)cc3Cl)cc(=O)c2c1 | – | – | – | – | – | – | – | inhibition [2]: 14.5%; inhibition [3]: 27%
3 | CCc1ccc2oc(-c3ccc(NC(=O)Cc4cccc(F)c4)cc3Cl)cc(=O)c2c1 | > 50 µM | > 50 µM | 19.8 µM | 44.6% | 27.4% | 20.4% | 22.4% | –
4 | CN[C@@H]1C[C@H]2O[C@@](C)([C@@H]1OC)n1c3ccccc3c3c4c(c5c6ccccc6n2c5c31)C(=O)NC4 | – | – | – | – | – | – | – | inhibition [8]: 99.4%; inhibition [9]: 96%
5 | Nc1ccc(-c2cc(=O)c3ccc(O)cc3o2)c(Cl)c1 | – | – | – | – | – | – | – | inhibition [3]: inactive; inhibition [1]: inactive

More lines, main results first:

Row | IC50 (HCT-116) | IC50 (A549) | IC50 (HepG2) | Structure (SMILES) | cytotoxicity at 48 h, 100 µM [4] | cytotoxicity at 48 h, 100 µM [5] | cytotoxicity at 48 h, 50 µM [6] | cytotoxicity at 48 h, 50 µM [7] | also measured
6 | 25.4 µM | 14 µM | 9.7 µM | O=C(Nc1cccc(Cl)c1)Nc1ccc(-c2cc(=O)c3ccccc3o2)c(Cl)c1 | 47.1% | 62.4% | 26.8% | 48.9% | –
7 | > 50 µM | > 50 µM | > 50 µM | CCc1ccc2oc(-c3ccc(NC(=O)Cc4ccc(F)cc4)cc3Cl)cc(=O)c2c1 | 45.2% | 36.9% | 29.1% | 16.2% | –
